Hits are enriched below; roughly 2.5% of the tested compounds scored in any of these assays.
TRPC4 act: TRPC4 (mouse) channel activation | 0.49% of 310,000 active | HEK293 TRPC4beta/mu-opioid, Fluo4 calcium fluorescence; active compounds read high | B-score at 10 µM | AID 2237 | Q9QUQ5;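 active = B-score above 5 SD of library B-scores, and initial fluorescence ratio not above library mean plus 5 SD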;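 also: positive B-score marks a calcium rise read as TRPC4 activation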
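System – HEK293 cells stably co-expressing mouse TRPC4beta and mu-opioid receptor · Signal – Fluo4 calcium-sensitive dye fluorescence, kinetic, 1 Hz baseline · Benchmarks – buffer (low) and maximal DAMGO (high) · Read-out – B score of integrated fluorescence ratio per well · Incubation – dye loading 45 min room temperature, 110 s kinetic read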
TRPC6 inhibitor: inhibitors of mouse TRPC6 channel; HEK293-TRPC6, membrane potential dye, ACh-evoked depolarization; active compounds read low; B-score at 10 µM; 1.1% of 310,000 active;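 active = B-score under library mean minus 3 SD, initial fluorescence not abnormally high, positive integrated signal ratio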;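 also: B-score derived from integrated fluorescence ratio over the kinetic read; more negative B-score means stronger inhibition of depolarization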
TRPC4 PAM: allosteric potentiators of mouse TRPC4 channel; 0.42% of 310,000 active; AID 2227; B-score at 10 µM; HEK293 TRPC4beta/mu-opioid, DAMGO EC20, Fluo-4 Ca2+ flux; active compounds read high; Q9QUQ5;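 active = B-score of calcium response area above 5 SD of library B-scores, with initial fluorescence ratio within 5 SD of library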;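 also: B-score of integrated fluorescence ratio over time as area under calcium response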
TRPC4 block: TRPC4 (mouse) channel inhibition; Q9QUQ5; 0.39% of 300,000 active; B-score at 10 µM; HEK293 TRPC4beta/mu-opioid, DAMGO-evoked Fluo4 calcium flux; active compounds read low;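 active = B-score over 3 SD under the library average, no early fluorescence shift, positive overall ratio signal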
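Assay system: HEK293 cells with stable TRPC4beta plus mu-opioid receptor expression. Dosing: single dose. Measured by: Fluo4 Ca2+ flux fluorescence. Also added: DAMGO in two steps, submaximal then maximal. Read-out: B score from integrated Fluo4 fluorescence ratio.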
TRPC6 act: activators of mouse TRPC6 channel. Q61143. HEK293-TRPC6 membrane potential dye fluorescence; active compounds read high. B-score at 10 µM. 0.13% of 310,000 active. AID 2550;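 active = B-score of the integrated fluorescence ratio above library mean plus 3 SD, and starting fluorescence ratio within library mean plus 5 SD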;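 also: higher score means more depolarization so channel activation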
Platelet DG rel: modulates dense granule release in human platelets | human platelet-rich plasma, SFLLRN dense granule ATP release, luminescence | inhibition, %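 (compounds screened at 7.5 µM in platelet-rich plasma)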 | 0.22% of 300,000 active;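 active = mean replicate score, as percent of positive control, at or above 50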
* = called active by the depositor; i = inactive; . = not tested or not shown.

SMILES	TRPC4 act	TRPC6 inhibitor	TRPC4 PAM	TRPC4 block	TRPC6 act	Platelet DG rel
Cc1cccc(N=Cc2c(O)n(-c3ccccc3C)c(=O)[nH]c2=O)c1	i	i	24*	i	i	-4
O=C(c1ccc(Cl)cc1)C1CCCN(Cc2ccc3ncccc3c2)C1 (configuration not stated)	80*	i	i	i	i	-10
O=C1CSC2(CN3CCC2CC3)N1 (configuration not stated)	i	i	i	i	i	0
COc1ccc2c(c1O)C13CCN(C)C(C2)C1CCC(=O)C3 (configuration not stated)	93*	i	i	i	i	5
CCOc1ccccc1N=C1SCCCN1C	i	i	i	i	i	1
CCC(Oc1cc(Cl)ccc1Cl)C(=O)N1CCC2(CC1)OCCO2 (configuration not stated)	i	i	i	i	i	-1
Cc1nc2ccccc2c(=O)n1-c1cc([N+](=O)[O-])cc([N+](=O)[O-])c1	i	i	i	i	i	-2
COP(=O)(C#Cc1ccccc1)C(O)c1ccc(Br)cc1 (configuration not stated)	i	i	i	i	i	3
CN(CCc1nnc(N)s1)[N+](=O)[O-]	i	i	i	i	i	-1
OC(c1ccc(F)cc1)C(c1ccccc1)N1CCOCC1 (configuration not stated)	i	i	i	i	i	8
c1ccc(-c2cc(-c3ccccc3)[n+](-c3ccccc3)c(-c3ccccc3)c2)cc1	i	i	18*	i	i	9
CC(=O)NC1CC2CCC(C1)N2 (configuration not stated)	i	i	i	i	i	4
CCOC(=O)C1(c2ccccc2)CCN(CC(=O)Nc2cccc3ccccc23)CC1	i	i	i	i	i	-16
CCOc1ccc(-c2c(C)n(-c3ccc(OCC)cc3)c3[n+]2CCCCC3)cc1	i	-9.4*	i	i	13*	12
O=[N+]([O-])c1cc2c(cc1CNCCc1ccc3c(c1)OCO3)OCO2	90*	i	i	-8*	i	-9
CCc1ccc(CNCCc2ccc(F)cc2)cc1	i	i	i	i	i	-4
COc1ccc(OCCOc2cccc(C=C3C(=O)NC(=O)NC3=O)c2)cc1	i	i	i	i	i	-7
CCC1(CCc2ccncc2)C(=O)NC(=O)NC1=O	i	i	i	i	i	0
CCCCc1ncc(CN2CCCC(C(=O)c3ccc(SC)cc3)C2)[nH]1 (configuration not stated)	i	i	i	-6*	i	-1
CCOP(=O)(Cc1cc(C(C)=O)c(C)o1)OCC	i	i	i	i	i	11
C[N+]1(C)[C@@H]2CC[C@H]1CC(OC(=O)C(CO)c1ccccc1)C2 (some centres not stated)	i	-7.1*	i	i	i	-3
CP(=O)(O)CN1CCCCC1	i	i	i	i	i	2
COc1ccc(C(CNC(=O)c2ccc3c(c2)CCC3)N(C)C)cc1 (configuration not stated)	209*	i	i	i	i	-3
COc1ccc(/C=N/N=C(/N)N[N+](=O)[O-])c(OC)c1	i	i	i	i	i	121*
C[C@H]1CCCC(=O)CCCCCc2cc(O)cc(O)c2C(=O)O1	i	i	i	i	i	2
SMILES	TRPC4 act	TRPC6 inhibitor	TRPC4 PAM	TRPC4 block	TRPC6 act	Platelet DG rel
CCc1nccc2c1[nH]c1ccccc12	i	i	i	-6*	i	2
CCOC(=O)C1CCN(/C=C2/C(=O)NC(=S)N(c3cccc(OC)c3)C2=O)CC1	i	i	i	i	i	1
Cc1ccnc(-n2c(C)nc3ccccc3c2=O)c1	i	i	i	i	i	1
N#CC1=C(N)Oc2c(c(=O)oc3ccccc23)C1c1ccc([N+](=O)[O-])o1 (configuration not stated)	i	i	i	i	i	-3
Cc1cc(-c2ccccc2)cc(C)[n+]1Cc1ccccc1	106*	i	i	i	i	1
O=C(O)Cc1cnc[nH]1	i	i	i	i	i	-3
Clc1ccc(OCC#CCN2CCCC2)cc1	i	i	24*	i	i	3
COc1cc2c(c(OC)c1OC)-c1ccc(O)cc1[C@@H](NC(C)=O)CC2	i	i	i	i	i	0
CCc1ccccc1NC(=O)N1C[C@H]2C[C@@H](C1)c1cccc(=O)n1C2	i	i	i	i	i	-2
Cc1cc(NCCN)nc2ccccc12	i	i	28*	i	i	1
COc1ccc(C[C@@H]2c3cc(O)c(OC)cc3CCN2C)cc1O	i	i	17*	i	i	-2
CC(C)(C)n1cc(C(=O)c2ccccc2)cc1-c1ccccc1	i	i	i	i	i	8
CCc1cc(=O)oc2c(C)c(OCC(=O)N3C[C@H]4C[C@@H](C3)c3cccc(=O)n3C4)ccc12	i	i	i	i	i	0
COc1ccc(Cl)cc1C(=O)C1CCCN(CCO)C1 (configuration not stated)	70*	i	i	i	i	6
O=C(c1ccc2c3c(cccc13)CC2)C1CCCN(Cc2ncc[nH]2)C1 (configuration not stated)	46*	i	i	i	i	-15
COc1cc2c3cc1Oc1cc(ccc1O)C[C@@H]1c4c(cc(OC)c(O)c4Oc4ccc(cc4)C[C@H]3N(C)CC2)CCN1C	117*	i	i	i	i	-2
N#Cc1cc(F)c(N2CCNCC2)cc1Cl	i	i	i	i	i	0
C=CCOC(=O)C1=C(C)OC(N)=C(C#N)[C@@]12C(=O)N(CC(N)=O)c1ccccc12	i	i	22*	i	i	.

Screens (PubChem BioAssay)
